Compound activity (PubChem BioAssay)
Hits are enriched below; roughly 3.5% of the tested compounds scored in any of these assays.
RGS4 block = human RGS4 inhibition. P49798. HEK293 M3R/RGS4 inducible, Fluo-4 calcium flux; hits give high values; triggered by carbachol at its EC20. B-score at 10 µM. 310,000 tested, 0.45% active;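 active = B-score, a plate-corrected calcium signal, over three deviations above library mean, with baseline fluorescence within five deviations of library mean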;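 note: RGS4 expression induced by doxycycline in cells with stable M3 receptor; B-score is computed from the integrated fluorescence ratio over baseline after carbachol; higher B-score means a larger calcium signal and so more RGS4 inhibition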
Target sequence (P49798 whole entry, looked up): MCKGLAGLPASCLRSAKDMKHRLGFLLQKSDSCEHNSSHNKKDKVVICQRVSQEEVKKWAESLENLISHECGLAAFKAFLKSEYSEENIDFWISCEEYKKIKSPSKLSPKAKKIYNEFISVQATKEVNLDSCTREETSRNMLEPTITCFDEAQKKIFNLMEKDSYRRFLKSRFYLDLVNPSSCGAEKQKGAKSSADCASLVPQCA
MrgX1 PAM = human MrgX1 positive allosteric modulation, primary screen | B-score at 10 µM | Q96LB2 | MrgX1-HEK293, Fluo-4 calcium flux, FDSS; hits give high values | 310,000 tested, 0.63% active;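 active = plate-corrected calcium response at least 3 library SD above typical, normal starting fluorescence, not activating the receptor alone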;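 note: compound read alongside a low EC10 to EC30 dose of BAM8-22 agonist; peak minus trough fluorescence over baseline measured at the second addition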
Target sequence (Q96LB2 whole entry, looked up): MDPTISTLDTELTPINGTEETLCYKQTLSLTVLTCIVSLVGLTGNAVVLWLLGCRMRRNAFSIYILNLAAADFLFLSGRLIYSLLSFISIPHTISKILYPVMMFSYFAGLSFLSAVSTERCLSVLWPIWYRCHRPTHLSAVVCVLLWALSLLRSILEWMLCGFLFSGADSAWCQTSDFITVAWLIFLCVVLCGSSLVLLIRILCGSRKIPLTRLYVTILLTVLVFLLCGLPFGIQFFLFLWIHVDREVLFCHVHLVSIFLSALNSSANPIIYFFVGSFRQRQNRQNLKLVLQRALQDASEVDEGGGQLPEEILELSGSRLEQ
RGS4 act = RGS4 potentiation or activation | 310,000 tested, 0.92% active | B-score at 10 µM | AID 463111 | HEK293 M3R/inducible RGS4, carbachol calcium flux Fluo4; hits give low values;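 active = B-score of the integrated calcium signal more than 4 SD below the library mean, with starting fluorescence not abnormally high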;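 note: negative B-score means reduced calcium response which marks RGS4 activation or potentiation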
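Assay system: Inducible-RGS4 HEK293 cells carrying M3 receptor | Schedule: Compound preincubation 20 min at room temperature before agonist | Signal: Kinetic calcium fluorescence imaging with Fluo4-AM dye, 2 µM | Read-out basis: B score from integrated fluorescence ratio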
MrgX1 ag = activates human MrgX1 receptor signaling; Q96LB2; MrgX1-HEK293 cells, Fluo-4 calcium fluorescence, agonist mode; hits give high values; B-score at 10 µM; 310,000 tested, 0.44% active; AID 588627;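 active = calcium response B-score plate-corrected fluorescence ratio at least 3 library SD, with starting fluorescence B-score inside 5 SD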
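Material: HEK293 cells stably expressing human MrgX1 receptor | Quantity: 15,000 cells per well | Times: Cells plated overnight, dye loaded 0.5 h 37 °C, 0.5 h room temperature | Measured by: Kinetic Fluo-4 NW fluorescence of intracellular calcium | Control set: Positive and negative controls per plate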
MrgX1 antag = human MrgX1 receptor antagonism, primary screen; Q96LB2; AID 588676; B-score at 10 µM; 310,000 tested, 1.3% active; MRGX1-HEK293 calcium flux, Fluo-4, BAM8-22 antagonism; hits give low values;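 active = calcium-response B-score plate-corrected more than 3 library SD below zero, starting fluorescence within 5 deviations, no agonist response on first addition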;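 note: peak minus trough fluorescence over baseline after final BAM8-22 challenge near maximal dose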
Numbers without * were called inactive; i = inactive; / = no result shown.

SMILES	RGS4 block	MrgX1 PAM	RGS4 act	MrgX1 ag	MrgX1 antag
COc1cc(NC(=O)COC(=O)[C@@H]2CCCN2S(=O)(=O)c2ccc(Cl)cc2)cc(OC)c1OC	/	8.9*	/	i	i
C=CCc1cccc2cc(C(=O)Nc3cccc(C(=O)O)c3)c(=O)oc12	i	7.6*	i	i	i
Cc1cc(NC(C)c2ccccc2)n2ncc(-c3ccccc3)c2n1 (stereo unspecified)	i	i	-7*	i	i
COc1cc(OC)c(C(=O)Nc2ccc(C(=O)c3ccccc3)cc2)cc1OC	i	i	-7.2*	i	i
COc1ccc([N+](=O)[O-])cc1NC(=O)Cc1noc2ccccc12	i	i	i	i	-9.7*
N#CC1=C(N)SC(N)=C(C#N)C1c1c(Cl)cccc1Cl	i	i	i	42*	i
COc1ccc(OC)c(-c2csc(N(Cc3ccco3)C(=O)c3cccs3)n2)c1	i	i	i	i	i
COc1ccc(NC(=O)c2cc(S(=O)(=O)N3CCCCC3)ccc2N2CCCCC2)cn1	i	i	-7*	i	i
c1ccc(-c2ccccc2OCCCCN2CCCCCC2)cc1	i	i	-7*	i	i
O=C(N/N=C\c1cc([N+](=O)[O-])ccc1N1CCOCC1)c1ccccn1	i	i	i	i	-4.5*
O=C(OCCN1C(=O)c2cccc3c(N4CCOCC4)ccc(c23)C1=O)c1ccccc1Cl	i	i	-8.2*	i	i
Cc1ccc(S(=O)(=O)N(CC(=O)Nc2cccc(N(C)S(C)(=O)=O)c2)c2ccc(Cl)c(Cl)c2)cc1	i	i	-11*	i	i
COc1cc(/C=N/OCC(=O)Nc2ccc(OC(F)F)cc2)ccc1OCc1ccccc1	i	i	-7*	i	i
COc1cc(/C=N/NC(=O)c2ccc(N)cc2)ccc1OC(=O)c1cccc(C)c1	i	i	-8.5*	i	-5.6*
Cc1cccn2c(=O)c(C=O)c(N3CCSCC3)nc12	i	i	i	i	i
C=CCn1c(C)cc(C(=O)CSc2nc3ccccc3c(=O)[nH]2)c1C	/	i	/	i	i
CN1C(=O)C(O)(CC(=O)/C=C\c2ccc3c(c2)OCO3)c2ccccc21 (stereo unspecified)	i	i	i	i	-5.4*
Cc1ccc(C)c(Cn2nnc3c(=O)[nH]c(C4CCN(C(=O)c5ccco5)CC4)nc32)c1	i	i	i	i	i
COc1ccc(CCNC(=O)c2coc(=O)c(Br)c2)cc1	i	i	i	i	i
CCOc1ccc(C(C(=O)NC2CCCC2)N(Cc2ccccc2)C(=O)c2nsc(Cl)c2Cl)cc1 (stereo unspecified)	i	i	-7.2*	i	i
O=C1C=CC(=O)N1c1cccc(-c2ccccc2)c1	i	i	-9.5*	i	i
Cc1ccc(Cn2c(-c3nonc3N)nc3ccccc32)cc1	i	i	i	i	i
CCOC(=O)N1CCN(S(=O)(=O)c2cc(Br)cnc2N)CC1	i	i	-7.4*	i	i
Cc1cccc(N(CC(=O)NCC2CCCO2)C(=O)CNS(=O)(=O)c2ccc(Cl)cc2)c1 (stereo unspecified)	i	i	i	i	i
Cc1cc(-c2ccccc2)nc2cc(C(=O)N(Cc3ccccc3)Cc3ccccc3)nn12	i	i	-7.9*	i	i
SMILES	RGS4 block	MrgX1 PAM	RGS4 act	MrgX1 ag	MrgX1 antag
COC(=O)Cn1nc(-c2ccc(C)cc2)c2ccccc2c1=O	i	i	i	i	i
O=C(c1ccc(S(=O)(=O)N2CCCC2)cc1)N1CCCCC1	i	i	i	i	i
COc1ccccc1NC(=O)CSc1nnc(CCNC(=O)c2ccc(C)cc2)n1C	i	i	i	i	i
CN(C)CCN(C(=O)c1ccc(C(=O)c2ccccc2)cc1)c1nc2cc3c(cc2s1)OCO3	i	i	i	i	i
Cc1cc(C2=NNC(=NCCc3ccccc3)SC2)c(C)n1CC1CCCO1 (stereo unspecified)	i	i	i	45*	i
COc1ccc(C[C@H]2CN3C(=NC[C@H]3Cc3ccccc3)N2CCNC(=O)c2ccc(C)c(Br)c2)cc1	i	i	i	i	-5.1*
O=C(O)C1CCN(S(=O)(=O)c2ccc(N3CCC(O)CC3)c([N+](=O)[O-])c2)CC1	i	i	i	i	i
COc1ccc(/C=C/C(=O)c2ccc3ccccc3c2O)cc1CN1CCOCC1	i	i	i	i	-4.7*
CC1CCN(CCCCOc2ccc(Br)cc2)CC1	i	i	-7.4*	i	i
Cc1oc2cc3oc(=O)c(CCC(=O)NC4CC4)c(C)c3cc2c1C	i	i	i	i	i
COC(=O)C(NC(=O)c1ccccc1C(=O)O)c1ccc2ccccc2c1 (stereo unspecified)	i	i	i	i	i
CC(C)OC(=O)c1c2nc3ccccc3nc2n2c1[nH]c(=O)c1ccccc12	i	i	i	32*	i
CCOC(=O)c1cc(C)nc(Sc2ccc(C)cc2)c1C#N	i	i	i	i	i
O=C(C1CCCO1)N1CCN(C(=S)Nc2cc(F)cc(F)c2)CC1 (stereo unspecified)	i	i	i	i	i
COc1cccc(OCCOc2ccccc2[N+](=O)[O-])c1	i	i	i	i	i
O=C(c1cc(Cl)nc2ccccc12)N(Cc1nnc(-c2ccccc2Cl)o1)C1CC1	i	i	i	i	i
Nc1nc2c(s1)COc1ccccc1-2	i	i	i	i	i
COc1ccccc1NC(=O)c1cc2ccccc2o/c1=N\O	11*	i	i	i	i
CCCCCCCCSc1nnc(CSc2nc3nc(C)cc(C)n3n2)o1	i	i	-8.3*	i	i
CCOc1cc(CNc2ccc(OC)cc2)cc(Br)c1OCC(=O)NC(C)(C)C	i	i	i	i	i
CCOC(=O)C1CCN(C(=O)CCCOc2ccccc2)CC1	i	i	i	i	i
O=C1N=C(N2CCOCC2)S/C1=C/c1ccc(-c2ccccc2Cl)o1	i	i	i	i	i
O=C(NCCc1ccc(F)cc1)Nc1ccc([N+](=O)[O-])cc1	i	i	i	i	i
COC(=O)C1=C(C)N(C)C(C)=C(C(=O)OC)C1c1ccncc1	i	i	i	i	i
Cc1ccc2nc(C(O)C(O)c3nc4ccc(C)cc4[nH]3)[nH]c2c1 (stereo unspecified)	i	i	i	i	i
CC(C)(C)C(=O)Nc1ccc(/C=C/C(=O)c2ccco2)cc1	i	i	i	i	i
